RGS4 act = potentiators or activators of RGS4 | 310,000 tested, 0.92% active | HEK293 M3R/inducible RGS4, carbachol calcium flux Fluo4; stronger effect = lower value | AID 463111 | B-score at 10 µM;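 active = B-score of the integrated calcium signal more than 4 SD below the library mean, with starting fluorescence not abnormally high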;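 also: negative B-score means reduced calcium response which marks RGS4 activation or potentiation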
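Material: M3R-expressing HEK293 line, RGS4 induced by doxycycline | Schedule: Overnight RGS4 induction, 30 min dye load 37 °C, 20 min compound RT | Measured by: Fluo4 fluorescence kinetic imaging of calcium | Read-out: Integrated calcium ratio converted to B score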
MrgX1 antagonist = human MrgX1 receptor antagonism, primary screen; Q96LB2; MRGX1-HEK293 calcium flux, Fluo-4, BAM8-22 antagonism; stronger effect = lower value; B-score at 10 µM; 310,000 tested, 1.3% active; AID 588676;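 active = calcium-response B-score plate-corrected more than 3 library SD below zero, starting fluorescence within 5 deviations, no agonist response on first addition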;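 also: peak minus trough fluorescence over baseline after final BAM8-22 challenge near maximal dose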
Target sequence (Q96LB2 whole entry, looked up): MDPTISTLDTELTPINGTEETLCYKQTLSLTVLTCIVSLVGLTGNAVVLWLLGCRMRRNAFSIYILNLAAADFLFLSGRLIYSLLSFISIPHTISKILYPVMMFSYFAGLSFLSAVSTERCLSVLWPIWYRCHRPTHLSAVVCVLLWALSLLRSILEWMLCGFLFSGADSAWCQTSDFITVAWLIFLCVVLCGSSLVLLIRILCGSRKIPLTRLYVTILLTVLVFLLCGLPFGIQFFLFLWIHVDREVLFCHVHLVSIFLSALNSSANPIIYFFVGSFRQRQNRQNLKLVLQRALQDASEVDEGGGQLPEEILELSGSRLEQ
RGS4 block = human RGS4 inhibition; AID 463165; 310,000 tested, 0.45% active; P49798; B-score at 10 µM; HEK293 M3R/RGS4 inducible, Fluo-4 calcium flux; stronger effect = higher value; triggered by carbachol at its EC20;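 active = B-score, a plate-corrected calcium signal, over three deviations above library mean, with baseline fluorescence within five deviations of library mean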;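 also: RGS4 expression induced by doxycycline in cells with stable M3 receptor; B-score is computed from the integrated fluorescence ratio over baseline after carbachol; higher B-score means a larger calcium signal and so more RGS4 inhibition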
Target sequence (P49798 whole entry, looked up): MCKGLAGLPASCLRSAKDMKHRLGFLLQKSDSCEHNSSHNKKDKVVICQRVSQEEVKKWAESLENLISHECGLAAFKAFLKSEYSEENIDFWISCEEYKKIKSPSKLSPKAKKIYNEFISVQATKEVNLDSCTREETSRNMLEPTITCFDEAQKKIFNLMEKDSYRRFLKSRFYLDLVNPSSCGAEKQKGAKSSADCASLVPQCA
MrgX1 PAM = allosterically activates human MrgX1 receptor signaling; Q96LB2; MrgX1-HEK293, Fluo-4 calcium flux, FDSS; stronger effect = higher value; B-score at 10 µM; 310,000 tested, 0.63% active; AID 588675;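 active = plate-corrected calcium response at least 3 library SD above typical, normal starting fluorescence, not activating the receptor alone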;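 also: compound read alongside a low EC10 to EC30 dose of BAM8-22 agonist; peak minus trough fluorescence over baseline measured at the second addition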
MrgX1 agonist = human MrgX1 receptor agonism, primary screen. 310,000 tested, 0.44% active. B-score at 10 µM. MrgX1-HEK293 cells, Fluo-4 calcium fluorescence, agonist mode; stronger effect = higher value. AID 588627;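 active = calcium response B-score plate-corrected fluorescence ratio at least 3 library SD, with starting fluorescence B-score inside 5 SD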
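Test system: HEK293 cells stably expressing human MrgX1 receptor; Input: fifteen thousand cells per well; Dosing: compound delivered in addition one of three; Schedule: overnight seeding, then 1 h dark dye loading; Technique: Fluo-4 NW calcium fluorescence; Measure: B-scored fluorescence response ratio; Controls: positive and negative controls per plate.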
MrgX1 ant reconf = reconfirmed antagonist of human MrgX1 receptor signaling; remaining BAM8-22 calcium response % of control (stronger effect = lower value), % at 10 µM; 2,300 tested, 19% active; AID 602420; shares compounds with MrgX1 antagonist; MrgX1-HEK293, BAM8-22 calcium flux, Fluo-4; stronger effect = lower value;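 active = remaining agonist calcium response no higher than 100% minus 3 SD of agonist-only control wells, with starting fluorescence near control levels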;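 also: agonist BAM8-22 given at a near maximal EC90 to ECmax level; peak minus minimum fluorescence divided by baseline after agonist addition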
HEK293 Ca flux = counter-screen for MrgX1 antagonists: effect in parental HEK293 cells; Fluo-4 calcium fluorescence, FDSS; AID 624111; fluorescence ratio F(max-min)/F0 at 10 µM; 4,000 tested, 2% active; shares compounds with MrgX1 antagonist;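 active = duplicate-averaged calcium fluorescence ratio at least three times the standard deviation of buffer wells, a nonspecific response in parental cells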
HEK293 Ca counter = activity in parental HEK293 cells without MrgX1; shares compounds with MrgX1 antagonist; parental HEK293 calcium flux, Fluo-4 fluorescence ratio; stronger effect = higher value; fluorescence ratio F(max-min)/F0 at 10 µM; 4,000 tested, 0.4% active; AID 624114;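 active = calcium fluorescence ratio, averaged over duplicates, at least 3 SD of the buffer-well ratio, meaning a nonspecific response in receptor-free cells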;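 also: untransfected parental HEK293 lacking MrgX1 used as counterscreen for MrgX1 allosteric activators; fluorescence change taken during the second addition on a kinetic imager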
HEK293 Ca cntr2 = counter-screen for MrgX1 activators: effect in parental HEK293 cells | Fluo-4 calcium fluorescence (FDSS); stronger effect = higher value | fluorescence ratio F(max-min)/F0 at 10 µM | 4,000 tested, 8.7% active | shares compounds with MrgX1 antagonist;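 active = calcium fluorescence ratio at least three times the spread of buffer wells, meaning a non-specific response in parental cells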
An asterisk follows results filed as active; i = inactive; x = not tested or not shown. Sampled rows, rich in hits. Any-hit rate of the full collection: about 3.5%.

SMILES	RGS4 act	MrgX1 antagonist	RGS4 block	MrgX1 PAM	MrgX1 agonist	MrgX1 ant reconf	HEK293 Ca flux	HEK293 Ca counter	HEK293 Ca cntr2
Cc1cccc(NC(=O)C2CCCN(S(=O)(=O)c3ccc4[nH]c(=O)ccc4c3)C2)c1 (centres undefined)	i	-6.5*	i	i	i	i	i	i	i
CCC(CC)c1nnc(NC(=O)c2ccc(N3CCCC3=O)cc2)s1	i	-4.9*	i	i	i	i	i	i	i
CC(C)OP(=O)(c1ccc(N(C)C)cc1)C(O)c1ccc(C(C)C)cc1 (centres undefined)	i	i	i	i	i	x	x	x	x
O=[N+]([O-])c1cc([N+](=O)[O-])c(Oc2ccc(Br)cc2Br)cc1NN1CCCCC1	i	i	i	i	i	x	x	x	x
COC(=O)[C@@]1(Cc2ccc(OC)cc2)[C@H]2c3cc(C(=O)N(C)C)n(Cc4c(CO)[nH]cc(C)c4=O)c3C[C@H]2CN1C(=O)c1ccccc1	i	i	i	i	i	x	x	x	x
O=C(Oc1cccc(-n2cnnn2)c1)c1ccco1	i	-6.5*	i	i	i	79%*	i	i	i
CCC(Sc1nc2ccsc2c(=O)n1Cc1ccc(C(=O)O)cc1)C(=O)Nc1ccc(C)c(Cl)c1 (centres undefined)	i	i	i	i	i	x	x	x	x
CCOC(=O)c1c(S(=O)(=O)N2CCCC(C(=O)Nc3ccc(C)cn3)C2)c(C)n(C)c1C (centres undefined)	i	i	i	i	i	x	x	x	x
CC(C)N1CCc2c(sc(NC(=O)c3nc4ccccc4s3)c2C(N)=O)C1	i	i	i	i	i	x	x	x	x
Cc1ccccc1Cn1ccc(NC(=O)c2nc3ncccn3n2)n1	x	-5.7*	x	i	i	i	i	i	i
CC(=O)c1ccc(-c2ccc(C(=O)NCC(c3ccc(F)cc3)N3CCOCC3)o2)cc1 (centres undefined)	i	-8*	i	i	i	60%*	i	i	i
Cc1ccc(S(=O)(=O)N2CCN(C(=O)NCc3ccc(F)cc3)CC2)c(C)c1	i	i	i	i	i	x	x	x	x
CN(C)S(=O)(=O)N1CCN(C(=O)c2ccc3c(c2)OCO3)CC1	i	i	i	i	i	x	x	x	x
Cc1ccc(Cl)cc1NC(=O)CN1CCN(S(=O)(=O)N2CCC(C)CC2)CC1	i	i	i	i	i	x	x	x	x
COc1ccc(C)cc1N(CC(=O)Nc1ccc(S(=O)(=O)N2CCOCC2)cc1)S(C)(=O)=O	i	-5.2*	i	i	i	i	i	i	i
Cc1cccc(C)c1NC(=O)C1NC(=O)CC1c1ccccc1 (centres undefined)	i	-9.5*	i	i	i	i	i	i	i
O=C(OCn1nnc2ccccc2c1=O)C1CCCCC1	i	-10*	i	i	i	i	i	i	i
Cc1ccc(S(=O)(=O)N(C)C)cc1NC(=O)Cn1c(CN2CCOCC2)nc2ccccc2c1=O	i	-4.9*	i	i	i	i	i	i	i
CCC(C)C(NC(=O)c1ccc(Cl)cc1)C(=O)Nc1cccnc1 (centres undefined)	i	-7.6*	i	i	i	i	i	i	i
C=CCNC(=O)CN1N=C(c2ccc(C)cc2)CCC1=O	i	i	i	i	i	x	x	x	x
COc1ccc(NC(=O)CCOc2ccccc2C)cc1S(=O)(=O)N1CCCCC1	i	-5.4*	i	i	i	i	i	i	i
CS(=O)(=O)c1ccccc1-c1nnc(NC(=O)c2ccc(S(=O)(=O)N3CCCC3)cc2)o1	i	i	i	i	i	x	x	x	x
Cc1ccc(NC(=O)N2CCN(C(=O)C3CCCO3)CC2)cc1 (centres undefined)	i	-5.9*	i	i	i	i	i	i	i
Oc1c(Br)cc(Br)cc1CNc1cnc2ccccc2c1	i	i	i	i	i	x	x	x	x
COCCNC(=O)c1cc2oc3ccccc3c2n1C	i	-5*	i	i	i	i	i	i	i
SMILES	RGS4 act	MrgX1 antagonist	RGS4 block	MrgX1 PAM	MrgX1 agonist	MrgX1 ant reconf	HEK293 Ca flux	HEK293 Ca counter	HEK293 Ca cntr2
O=C(CCC1CCCN(C(=O)CCC(F)(F)F)C1)NCc1ccc(F)c(F)c1 (centres undefined)	i	-4.8*	i	i	i	i	i	i	i
COc1ccc(-c2csc(NC(=O)C3CCN(c4ncnc5sc(C)c(C)c45)CC3)n2)cc1OC	i	-6*	i	i	i	79%*	i	i	i
O=C(Nc1ccc2c(c1)OCCO2)c1cc(-c2ccccc2)nc2ccccc12	i	-5*	i	i	i	i	i	i	i
CCc1cccc(CC)c1-n1c(SCC(=O)N2CCc3ccccc3C2)nnc1-c1cccnc1	i	-7.8*	i	i	i	i	i	i	i
CN(/N=C/c1ccc(-c2ccc([N+](=O)[O-])cc2)o1)c1ccccc1	i	-11*	i	i	i	i	i	i	i
O=C(N[C@H](C(=O)O)c1ccccc1)C1CCC(Cn2nnc3ccccc3c2=O)CC1 (some centres undefined)	i	i	i	i	i	x	x	x	x
CCOC(=O)Nc1ccc2c(CN3CCN(S(=O)(=O)c4ccccc4)CC3)cc(=O)oc2c1	i	i	i	i	i	x	x	x	x
COc1ccc(OC)c(/C=C2\SC(=S)N(Cc3cccnc3)C2=O)c1	i	i	i	i	i	x	x	x	x
Cc1noc(C(F)(F)F)c1C(=O)NNC(=O)c1ccccc1	i	i	i	i	i	x	x	x	x
COc1cccc(NC(=O)Nc2ccc3c(c2)N(C)C(=O)CS3)c1	i	-7.3*	i	i	i	42%*	i	i	i
COc1ccc(N(CC(=O)Nc2nccs2)S(=O)(=O)c2c(C)[nH]c(=O)[nH]c2=O)cc1	i	i	i	i	i	x	x	x	x
Nc1c(C(=O)NC2CCCC2)sc2nc(-c3cccs3)ccc12	i	-4.7*	i	i	i	i	i	i	i
CCN(CC)c1ccc(C(=O)NC(=S)N2CCN(Cc3ccc4c(c3)OCO4)CC2)cc1	i	-5.1*	i	i	i	i	i	i	i
Nc1nc2ccc([N+](=O)[O-])cc2[nH]1	i	i	i	i	i	x	x	x	x
O=C(O)CCC(=O)Nc1ccc(C(=O)OC2CCCCC2)cc1	i	i	i	i	i	x	x	x	x
Cc1cc(/C=C2\SC(=S)N(C)C2=O)c(C)n1-c1ccc(O)cc1	i	-11*	i	i	i	i	i	i	i

High-throughput results (PubChem BioAssay)
